Laboratory results reported in article PMC4515784 (Journal of Medicinal Chemistry, 2015).

Assays:
hSERT = hSERT (Homo sapiens, UniProt P31645); format: cell-based
[1] = Reversed-phase HPLC relative lipophilicity; format: physicochemical; conditions: C-18 column, 45% MeOH/CH3CN (1:1) and 55% water with Et3N and HOAc, 3.0 mL/min
In short: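 Waters C-18 Nova-Pak column (8 × 100 mm, 6 μm, radial compression). Organic phase MeOH/CH3CN 1:1 v/v; aqueous phase contained Et3N (2.1% v/v) and HOAc (2.8% v/v). Isocratic 45% organic/55% aqueous at 3.0 mL/min, with one analogue run at 42%/58%. Retention time and k′ recorded for radioiodinated products, matched to nonradioactive standards by coelution.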

HA-hSERT = HA-hSERT (Homo sapiens, UniProt P31645); test: hSERT photoaffinity labeling in HA-hSERT LLCPK1 cells; format: binding
Sequence of HA-hSERT (P31645 whole entry): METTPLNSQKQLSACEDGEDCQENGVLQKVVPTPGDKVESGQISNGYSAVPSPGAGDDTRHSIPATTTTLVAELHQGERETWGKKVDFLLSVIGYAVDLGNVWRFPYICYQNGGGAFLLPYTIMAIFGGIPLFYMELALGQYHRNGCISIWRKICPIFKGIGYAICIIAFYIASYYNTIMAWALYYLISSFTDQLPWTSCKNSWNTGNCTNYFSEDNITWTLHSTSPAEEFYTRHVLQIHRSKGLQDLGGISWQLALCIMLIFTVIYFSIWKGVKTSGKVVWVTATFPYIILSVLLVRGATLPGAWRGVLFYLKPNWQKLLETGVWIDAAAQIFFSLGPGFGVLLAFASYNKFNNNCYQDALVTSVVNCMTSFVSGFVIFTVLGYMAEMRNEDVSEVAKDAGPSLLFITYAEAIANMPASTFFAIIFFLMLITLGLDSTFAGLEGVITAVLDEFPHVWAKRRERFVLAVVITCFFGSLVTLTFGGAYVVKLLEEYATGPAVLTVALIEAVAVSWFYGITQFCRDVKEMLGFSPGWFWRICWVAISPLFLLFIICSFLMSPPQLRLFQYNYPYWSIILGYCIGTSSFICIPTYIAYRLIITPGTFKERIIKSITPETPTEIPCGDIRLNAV

Sequence of hSERT (P31645 whole entry): as above

Compound	Reduction in WT hSERT affinity compared to (S)-citalopram (hSERT) [fold]	Capacity factor k′ (relative lipophilicity) [1]	Effect of (S)-citalopram preincubation on irreversible hSERT labeling (in words) (HA-hSERT)	Irreversible (covalent) labeling of hSERT upon photoactivation (HA-hSERT)
CN(C)CCC[C@@]1(c2ccc(F)cc2)OCc2cc(CNC(=O)c3ccc(N=[N+]=[N-])c(I)c3)ccc21 [compound 26, (S)-4-Azido-N-((1-(3-(dimethylamino)propyl)-1-(4-fluorophenyl)-1,3-dihydroisobenzofuran-5-yl)methyl)-3-iodobenzamide]	11	–	–	–
CN(CCC[C@@]1(c2ccc(F)cc2)OCc2cc(C#N)ccc21)CCc1ccc(N=[N+]=[N-])c(I)c1 [compound 15, (S)-1-(3-((4-Azido-3-iodophenethyl)(methyl)amino)propyl)-1-(4-fluorophenyl)-1,3-dihydroisobenzofuran-5-carbonitrile]	100	–	–	–
CN(C)CCC[C@@]1(c2ccc(F)cc2)OCc2cc(CNC(=O)c3ccc(N=[N+]=[N-])c([125I])c3)ccc21 [[^125I]26, (S)-4-Azido-N-((1-(3-(dimethylamino)propyl)-1-(4-fluorophenyl)-1,3-dihydroisobenzofuran-5-yl)methyl)-3-[^125I]-iodobenzamide]	–	10.6	completely eliminated	covalently label
CN(C)CCC[C@@]1(c2ccc(F)cc2)OCc2cc(CNC(=O)CCc3ccc(N=[N+]=[N-])c([125I])c3)ccc21 [[^125I]22, (S)-3-(4-Azido-3-[^125I]-iodophenyl)-N-((1-(3-(dimethylamino)propyl)-1-(4-fluorophenyl)-1,3-dihydroisobenzofuran-5-yl)methyl)propanamide]	–	10.4	completely eliminated	covalently label
CN(C)CCC[C@@]1(c2ccc(F)cc2)OCc2cc(CNC(=O)CCc3ccc(N=[N+]=[N-])c(I)c3)ccc21 [compound 22, (S)-3-(4-Azido-3-iodophenyl)-N-((1-(3-(dimethylamino)propyl)-1-(4-fluorophenyl)-1,3-dihydroisobenzofuran-5-yl)methyl)propanamide]	17	–	–	–
CN(CCC[C@@]1(c2ccc(F)cc2)OCc2cc(C#N)ccc21)CCc1ccc(N=[N+]=[N-])c([125I])c1 [[^125I]15, (S)-1-(3-((4-Azido-3-[^125I]-iodophenethyl)(methyl)amino)propyl)-1-(4-fluorophenyl)-1,3-dihydroisobenzofuran-5-carbonitrile]	–	18.3	–	covalently label
